Measured values taken from ChEMBL document CHEMBL2412956, “Synthesis and biological activity evaluation of 5-pyrazoline substituted 4-thiazolidinones” (Eur J Med Chem, 2013).

What was measured:
HCT-116 = experiment: Cytotoxicity against human HCT116 cells after 48 hrs by SRB assay; assay type: functional; conditions: HCT-116, 48 h
How it was run: (§1)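 This was the NCI 60-cell-line five-dose screen, using 10-fold dilutions from 100 to 0.01 μM and continuous 48-h exposure. Growth was read by sulforhodamine B protein staining relative to time-zero and untreated controls. […] Where an endpoint was not reached, the value was given as beyond the range tested.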

NCI-H460 [1] = experiment: Cytotoxicity against human NCI-H460 cells after 48 hrs by SRB assay; assay type: functional; conditions: NCI-H460, 48 h; how it was run: as §1
K562 [2] = experiment: Cytotoxicity against human K562 cells after 48 hrs by SRB assay; assay type: functional; conditions: K562, 48 h; how it was run: as §1
HL-60(TB) [3] = experiment: Cytotoxicity against human HL-60(TB) cells after 48 hrs by SRB assay; assay type: functional; conditions: HL-60, 48 h; how it was run: as §1
SR [4] = experiment: Cytotoxicity against human SR cells after 48 hrs by SRB assay; assay type: functional
How it was run: (§2)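 NCI 60-cell-line panel, five 10-fold concentrations from 100 μM to 0.01 μM (10⁻⁴ to 10⁻⁸ M) with 48-h continuous exposure. Growth was read by SRB protein staining against time-zero and untreated controls. […] Values beyond the tested range are expressed as greater or less than the limit.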

RPMI-8226 [5] = experiment: Cytotoxicity against human RPMI8226 cells after 48 hrs by SRB assay; assay type: functional; conditions: RPMI-8226, 48 h; how it was run: as §1
BT-549 [6] = experiment: Cytotoxicity against human BT549 cells assessed as cell growth at 10 uM after 48 hrs by SRB assay relative to control; assay type: functional; conditions: BT-549, 48 h, read-out: Activity
How it was run: (§3)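 NCI 60-cell-line primary screen. Test agent added once at 10⁻⁵ M, cultures incubated 48 h, end point by sulforhodamine B protein staining read spectrophotometrically. Value is percent growth of treated cells relative to untreated control cells.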

Hs-578T = experiment: Cytotoxicity against human Hs578T cells assessed as cell growth at 10 uM after 48 hrs by SRB assay relative to control; assay type: functional; conditions: read-out: Activity; how it was run: as §3
MDA-MB-435 [7] = experiment: Cytotoxicity against human MDA-MB-435 cells assessed as cell growth at 10 uM after 48 hrs by SRB assay relative to control; assay type: functional; conditions: MDA-MB-435, 48 h, read-out: Activity
How it was run: (§4)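 This was the NCI primary screen, with compound added once at 10⁻⁵ M and cultures incubated for 48 h. The endpoint was sulforhodamine B protein staining. Results are expressed as percent growth of treated cells relative to untreated control cells.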

UACC-62 [8] = experiment: Cytotoxicity against human UACC62 cells assessed as cell growth at 10 uM after 48 hrs by SRB assay relative to control; assay type: functional; conditions: UACC-62, 48 h, read-out: Activity
How it was run: (§5)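 Single-dose NCI screen: compound at 10⁻⁵ M added to tumor cell cultures and incubated for 48 h. The SRB protein-binding dye end point was read spectrophotometrically. Results are percent growth of treated cells relative to untreated controls.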

NCI-H460 [9] = experiment: Cytotoxicity against human NCI-H460 cells assessed as cell growth at 10 uM after 48 hrs by SRB assay relative to control; assay type: functional; conditions: NCI-H460, 48 h, read-out: Activity; how it was run: as §3
A549 [10] = experiment: Cytotoxicity against human A549 cells assessed as cell growth at 10 uM after 48 hrs by SRB assay relative to control; assay type: functional; conditions: A549, 48 h, read-out: Activity; how it was run: as §4
NCI-H522 = experiment: Cytotoxicity against human NCI-H522 cells assessed as cell growth at 10 uM after 48 hrs by SRB assay relative to control; assay type: functional; conditions: NCI-H522, 48 h, read-out: Activity; how it was run: as §4
T47D [11] = experiment: Cytotoxicity against human T47D cells assessed as cell growth at 10 uM after 48 hrs by SRB assay relative to control; assay type: functional; conditions: read-out: Activity; how it was run: as §5
MCF7 [12] = experiment: Cytotoxicity against human MCF7 cells assessed as cell growth at 10 uM after 48 hrs by SRB assay relative to control; assay type: functional; conditions: MCF7, 48 h, read-out: Activity; how it was run: as §4
PC-3 [13] = experiment: Cytotoxicity against human PC3 cells assessed as cell growth at 10 uM after 48 hrs by SRB assay relative to control; assay type: functional; conditions: PC-3, 48 h, read-out: Activity; how it was run: as §4
SF-295 [14] = experiment: Cytotoxicity against human SF295 cells assessed as cell growth at 10 uM after 48 hrs by SRB assay relative to control; assay type: functional; conditions: SF-295, 48 h, read-out: Activity; how it was run: as §4
KM12 = experiment: Cytotoxicity against human KM12 cells assessed as cell growth at 10 uM after 48 hrs by SRB assay relative to control; assay type: functional; conditions: KM12, 48 h, read-out: Activity; how it was run: as §4
MOLT-4 [15] = experiment: Cytotoxicity against human MOLT4 cells assessed as cell growth at 10 uM after 48 hrs by SRB assay relative to control; assay type: functional; conditions: MOLT-4, 48 h, read-out: Activity; how it was run: as §4
HL-60(TB) [16] = experiment: Cytotoxicity against human HL-60(TB) cells assessed as cell growth at 10 uM after 48 hrs by SRB assay relative to control; assay type: functional; conditions: HL-60, 48 h, read-out: Activity; how it was run: as §4
CCRF-CEM = experiment: Cytotoxicity against human CCRF-CEM cells assessed as cell growth at 10 uM after 48 hrs by SRB assay relative to control; assay type: functional; conditions: read-out: Activity; how it was run: as §4
RPMI-8226 [17] = experiment: Cytotoxicity against human RPMI8226 cells assessed as cell growth at 10 uM after 48 hrs by SRB assay relative to control; assay type: functional; conditions: RPMI-8226, 48 h, read-out: Activity; how it was run: as §4
K562 [18] = experiment: Cytotoxicity against human K562 cells assessed as cell growth at 10 uM after 48 hrs by SRB assay relative to control; assay type: functional; conditions: K562, 48 h, read-out: Activity; how it was run: as §4
SR [19] = experiment: Cytotoxicity against human SR cells assessed as cell growth at 10 uM after 48 hrs by SRB assay relative to control; assay type: functional; conditions: read-out: Activity; how it was run: as §5
Trypanosoma cruzi = experiment: Antitrypanosomal activity against […] form of Trypanosoma cruzi Y infected in monkey […] cells assessed as parasite growth inhibition after 15 hrs by trypan blue staining-based hemocytometric analysis; assay type: functional, organism-based
T47D [20] = experiment: Cytotoxicity against human T47D cells after 48 hrs by SRB assay; assay type: functional; how it was run: as §2
BT-549 [21] = experiment: Cytotoxicity against human BT549 cells after 48 hrs by SRB assay; assay type: functional; conditions: BT-549, 48 h; how it was run: as §1
[22] = Cytotoxicity against human Hs 578T cells after 48 hrs by SRB assay; assay type: functional; how it was run: as §1
MCF7 [23] = experiment: Cytotoxicity against human MCF7 cells after 48 hrs by SRB assay; assay type: functional; conditions: MCF7, 48 h; how it was run: as §1
A498 = experiment: Cytotoxicity against human A498 cells after 48 hrs by SRB assay; assay type: functional; conditions: A498, 48 h; how it was run: as §1
SK-MEL-5 = experiment: Cytotoxicity against human SK-MEL-5 cells after 48 hrs by SRB assay; assay type: functional; conditions: SK-MEL-5, 48 h; how it was run: as §2
SF-539 = experiment: Cytotoxicity against human SF539 cells after 48 hrs by SRB assay; assay type: functional; conditions: SF-539, 48 h; how it was run: as §1
NCI-H322M = experiment: Cytotoxicity against human NCI-H322M cells after 48 hrs by SRB assay; assay type: functional; how it was run: as §1
HOP-92 = experiment: Cytotoxicity against human HOP92 cells after 48 hrs by SRB assay; assay type: functional; conditions: HOP-92, 48 h; how it was run: as §1
A549 [24] = experiment: Cytotoxicity against human A549 cells after 48 hrs by SRB assay; assay type: functional; conditions: A549, 48 h; how it was run: as §1
MOLT-4 [25] = experiment: Cytotoxicity against human MOLT4 cells after 48 hrs by SRB assay; assay type: functional; conditions: MOLT-4, 48 h; how it was run: as §1
DU-145 = experiment: Cytotoxicity against human DU145 cells after 48 hrs by SRB assay; assay type: functional; conditions: DU-145, 48 h; how it was run: as §1
PC-3 [26] = experiment: Cytotoxicity against human PC3 cells after 48 hrs by SRB assay; assay type: functional; conditions: PC-3, 48 h; how it was run: as §1
OVCAR-3 = experiment: Cytotoxicity against human OVCAR3 cells after 48 hrs by SRB assay; assay type: functional; conditions: OVCAR-3, 48 h; how it was run: as §1
UACC-62 [27] = experiment: Cytotoxicity against human UACC62 cells after 48 hrs by SRB assay; assay type: functional; conditions: UACC-62, 48 h; how it was run: as §2
MDA-MB-435 [28] = experiment: Cytotoxicity against human MDA-MB-435 cells after 48 hrs by SRB assay; assay type: functional; conditions: MDA-MB-435, 48 h; how it was run: as §1
U-251 = experiment: Cytotoxicity against human U251 cells after 48 hrs by SRB assay; assay type: functional; conditions: U-251, 48 h; how it was run: as §2
SF-295 [29] = experiment: Cytotoxicity against human SF295 cells after 48 hrs by SRB assay; assay type: functional; conditions: SF-295, 48 h; how it was run: as §1
HCT-15 = experiment: Cytotoxicity against human HCT15 cells after 48 hrs by SRB assay; assay type: functional; conditions: HCT-15, 48 h; how it was run: as §1
OVCAR-4 = experiment: Cytotoxicity against human OVCAR4 cells assessed as cell growth at 10 uM after 48 hrs by SRB assay relative to control; assay type: functional; conditions: OVCAR-4, 48 h, read-out: Activity; how it was run: as §4

O=C1NC(=O)/C(=C/C(=O)N2N=C(c3ccc4ccccc4c3)CC2c2ccc(Cl)cc2)S1 (centres undefined)
GI50 (HCT-116): 3.01 µM
TGI (HCT-116): 13.9 µM
GI50 (NCI-H460 [1]): 1.89 µM
TGI (NCI-H460 [1]): 4.7 µM
GI50 (K562 [2]): 1.9 µM
TGI (K562 [2]): 11.2 µM
GI50 (HL-60(TB) [3]): 3.2 µM
TGI (HL-60(TB) [3]): 6.48 µM
GI50 (SR [4]): 1.98 µM
TGI (SR [4]): 5.92 µM
GI50 (RPMI-8226 [5]): 1.97 µM
TGI (RPMI-8226 [5]): 5.88 µM
growth at 10 µM (BT-549 [6]): 34.2%
growth at 10 µM (Hs-578T): 35.6%
growth at 10 µM (MDA-MB-435 [7]): 39.5%
growth at 10 µM (UACC-62 [8]): 32.8%
growth at 10 µM (NCI-H460 [9]): 25.9%
growth at 10 µM (A549 [10]): 30%
growth at 10 µM (NCI-H522): 23.2%
growth at 10 µM (T47D [11]): 39.3%
growth at 10 µM (MCF7 [12]): 34.4%
growth at 10 µM (PC-3 [13]): 36%
growth at 10 µM (SF-295 [14]): -5.27%
growth at 10 µM (KM12): 25.8%
growth at 10 µM (MOLT-4 [15]): 11.5%
growth at 10 µM (HL-60(TB) [16]): 13.5%
growth at 10 µM (CCRF-CEM): 16.7%
growth at 10 µM (RPMI-8226 [17]): 2.48%
growth at 10 µM (K562 [18]): 24.6%
growth at 10 µM (SR [19]): 10.6%
IC50 (Trypanosoma cruzi): 0.3 µM
GI50 (T47D [20]): 1.53 µM
TGI (T47D [20]): 9.4 µM
GI50 (BT-549 [21]): 2.16 µM
TGI (BT-549 [21]): 7.75 µM
GI50 [22]: 1.94 µM
TGI [22]: 8.26 µM
GI50 (MCF7 [23]): 2.53 µM
TGI (MCF7 [23]): 14.1 µM
GI50 (A498): 1.41 µM
TGI (A498): 5.38 µM
GI50 (SK-MEL-5): 2.09 µM
TGI (SK-MEL-5): 22.5 µM
GI50 (SF-539): 2.43 µM
TGI (SF-539): 5.79 µM
GI50 (NCI-H322M): 2.89 µM
TGI (NCI-H322M): 100 µM
GI50 (HOP-92): 1.17 µM
TGI (HOP-92): 9.72 µM
GI50 (A549 [24]): 3.06 µM
TGI (A549 [24]): 100 µM
GI50 (MOLT-4 [25]): 1.64 µM
GI50 (DU-145): 4.27 µM
TGI (DU-145): 100 µM
GI50 (PC-3 [26]): 4.94 µM
TGI (PC-3 [26]): 100 µM
GI50 (OVCAR-3): 2.9 µM
TGI (OVCAR-3): 10.6 µM
GI50 (UACC-62 [27]): 2.66 µM
TGI (UACC-62 [27]): 12.8 µM
GI50 (MDA-MB-435 [28]): 2.7 µM
TGI (MDA-MB-435 [28]): 16.5 µM
GI50 (U-251): 2.58 µM
TGI (U-251): 13.2 µM
GI50 (SF-295 [29]): 2.45 µM
TGI (SF-295 [29]): 9.12 µM
GI50 (HCT-15): 2.41 µM
TGI (HCT-15): 100 µM

COc1ccc(C2CC(c3ccc4ccccc4c3)=NN2C2SC(=O)N(CN3CCOCC3)C2=O)cc1 (centres undefined)
growth at 10 µM (OVCAR-4): 67.5%
